Data taken from ChEMBL document CHEMBL1158503, “Design and preliminary structure-activity relationship of redox-silent semisynthetic tocotrienol analogues as inhibitors for breast cancer proliferation and invasion” (Bioorg Med Chem, 2010).
Calls of active or inactive are those of the source. The calls are words filed in the database; no cut-off is given here.

Assays:
[1] = system: MDA-MB-231; experiment: Antiinvasive activity in human MDA-MB-231 at 5 uM after 24 hrs by BME cell invasion assay; assay type: functional, cell-based
Procedure, shortened: (§1)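 Cultrex 96-well BME invasion kit (Boyden-type, 8 µm PET membrane), BME 1X coat set overnight at 37 °C. 50,000 MDA-MB-231 cells in serum-free RPMI put in the top chamber with compound at 5 µM. The lower chamber held RPMI with 10% FBS, fibronectin and 10 nM fMLP as chemoattractants. Migration ran 24 h at 37 °C. Invaded cells were loaded with calcein-AM for 1 h and read by fluorescence (ex 485/em 520 nm).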

[2] = system: MCF7; experiment: Antiproliferative activity against human MCF7 cells after 96 hrs by MTT assay; assay type: functional, cell-based; details: MCF7, 96 h
Procedure, shortened: (§2)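 Cells were grown in RPMI with 10% FBS, 2 mmol/L glutamine and penicillin/streptomycin at 37 °C, 5% CO2. They were seeded at 8 × 10^3 cells/well and left to attach for 24 h. Medium was then changed to serum-free RPMI containing compound at 20, 10, 5 or 2 µM for 96 h. MTT was added for 4 h, then solubilized, and A570 read. Cell number came from a hemocytometer standard curve. IC50 was taken by nonlinear regression of log concentration vs cells/well.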

[3] = system: MDA-MB-231; experiment: Antiproliferative activity against human MDA-MB-231 cells after 96 hrs by MTT assay; assay type: functional, cell-based; details: MDA-MB-231, 96 h; procedure, shortened: as §2
[4] = Inhibition of EGF-dependent mouse +SA cells growth; assay type: functional, +SA cell
[5] = system: MDA-MB-231; experiment: Antiinvasive activity in human MDA-MB-231 assessed as cell migration at 5 uM after 24 hrs by BME cell invasion assay; assay type: functional, cell-based; procedure, shortened: as §1
[6] = Ratio of IC50 for gamma-tocotrienol to IC50 for drug against mouse +SA cells after 4 days by MTT assay; assay type: functional, +SA cell
[7] = Antiproliferative activity against mouse +SA cells after 4 days by MTT assay; assay type: functional, cell-based; details: +SA cell, 96 h
Procedure, shortened: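 +SA mouse mammary epithelial cells were kept in serum-free medium with 10 ng/mL EGF and 10 µg/mL insulin as mitogens. They were plated at 5 × 10^4 cells/well, 6 wells/group, and fed compound at 0.01–1000 µM. Viable cell number was measured by MTT after 4 days of culture.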

IC50 [2]	IC50 [3]	SMILES	Activity [1]	also measured
> 20 µM	6.6 µM	CC(C)=CCC/C(C)=C/CC/C(C)=C/CC[C@]1(C)CCc2cc(OC(=O)NS(=O)(=O)c3ccc(C)cc3)cc(C)c2O1	Active	–
–	–	CC(C)=CCC/C(C)=C/CC/C(C)=C/CC[C@]1(C)CCc2cc(OCCC(C)C)c(C)c(C)c2O1	inactive	–
> 20 µM	> 10 µM	CC(C)=CCC/C(C)=C/CC/C(C)=C/CC[C@]1(C)CCc2cc(OC(=O)NS(=O)(=O)c3ccc(Cl)cc3)c(C)c(C)c2O1	–	–
> 20 µM	> 10 µM	CC(C)=CCC/C(C)=C/CC/C(C)=C/CC[C@]1(C)CCc2c(C)c(OC(=O)Nc3ccccc3)c(C)c(C)c2O1	–	–
> 20 µM	> 10 µM	CC(C)=CCC/C(C)=C/CC/C(C)=C/CC[C@]1(C)CCc2c(C)c(O)c(C)c(C)c2O1 [ALPHA-TOCOTRIENOL]	–	–
6.1 µM	> 10 µM	CC(C)=CCC/C(C)=C/CC/C(C)=C/CC[C@]1(C)CCc2c(C)c(OC(=O)NS(=O)(=O)c3ccc(C)cc3)c(C)c(C)c2O1	–	–
> 20 µM	> 10 µM	CC(C)=CCC/C(C)=C/CC/C(C)=C/CC[C@]1(C)CCc2cc(OC(=O)Nc3ccccc3)cc(C)c2O1	–	–
> 20 µM	> 10 µM	CC(C)=CCC/C(C)=C/CC/C(C)=C/CC[C@]1(C)CCc2cc(OC(=O)NCc3ccccc3)c(C)c(C)c2O1	Active	–
–	–	CC(C)=CCC/C(C)=C/CC/C(C)=C/CC[C@]1(C)CCc2cc(OC/C=C(\C)CC/C=C(\C)CCC=C(C)C)cc(C)c2O1	inactive	–
329 µM	–	Cc1cc(C)c2c(c1C)O[C@](C)(CCCC(C)CCCC(C)CCCC(C)C)CC2 (some centres undefined)	–	–
> 20 µM	> 10 µM	CC(C)=CCC/C(C)=C/CC/C(C)=C/CC[C@]1(C)CCc2cc(OC(=O)NS(=O)(=O)c3ccccc3)c(C)c(C)c2O1	–	–
> 20 µM	> 10 µM	CC(C)=CCC/C(C)=C/CC/C(C)=C/CC[C@]1(C)CCc2c(C)c(OC(=O)NC(=O)Oc3ccccc3)c(C)c(C)c2O1	–	–
–	–	COc1cccc(COc2c(C)c(C)c3c(c2C)CC[C@@](C)(CC/C=C(\C)CC/C=C(\C)CCC=C(C)C)O3)c1	inactive	–
> 20 µM	> 10 µM	CC(C)=CCC/C(C)=C/CC/C(C)=C/CC[C@]1(C)CCc2cc(OC(=O)Nc3ccccc3)c(C)c(C)c2O1	–	–
15.5 µM	> 10 µM	CC(C)=CCC/C(C)=C/CC/C(C)=C/CC[C@]1(C)CCc2cc(O)cc(C)c2O1 [DELTA-TOCOTRIENOL]	–	–
–	–	CC(C)=CCC/C(C)=C/CC/C(C)=C/CC[C@]1(C)CCc2c(C)c(OC/C=C(\C)CC/C=C(\C)CCC=C(C)C)c(C)c(C)c2O1	inactive	–
> 20 µM	7.2 µM	CC(C)=CCC/C(C)=C/CC/C(C)=C/CC[C@]1(C)CCc2c(C)c(OC(=O)NCc3ccccc3)c(C)c(C)c2O1	–	Activity [5]: 8%

IC50 [2]	IC50 [3]	SMILES	Activity [1]	also measured
2.4 µM	> 10 µM	CC(C)=CCC/C(C)=C/CC/C(C)=C/CC[C@]1(C)CCc2cc(OC(=O)NS(=O)(=O)c3ccc(C)cc3)c(C)c(C)c2O1	–	Ratio IC50 [6]: 2; IC50 [7]: 2000 nM
5.1 µM	> 10 µM	CC(C)=CCC/C(C)=C/CC/C(C)=C/CC[C@]1(C)CCc2c(C)c(OC(=O)NS(=O)(=O)c3ccc(Cl)cc3)c(C)c(C)c2O1	–	–
–	–	CC(C)=CCCOc1cc2c(c(C)c1C)O[C@](C)(CC/C=C(\C)CC/C=C(\C)CCC=C(C)C)CC2	inactive	–
–	–	COc1cccc(COc2cc3c(c(C)c2C)O[C@](C)(CC/C=C(\C)CC/C=C(\C)CCC=C(C)C)CC3)c1	inactive	–
> 20 µM	–	CC(C)=CCC/C(C)=C/CC/C(C)=C/CC[C@]1(C)CCc2cc(OC(=O)NC(=O)Oc3ccccc3)c(C)c(C)c2O1	–	–
–	–	COc1cc2c(c(C)c1C)O[C@](C)(CC/C=C(\C)CC/C=C(\C)CCC=C(C)C)CC2	inactive	–
> 368 µM	–	Cc1c(C)c2c(c(C)c1OC(=O)CCC(=O)O)CC[C@@](C)(CCCC(C)CCCC(C)CCCC(C)C)O2 (some centres undefined)	–	–
6.1 µM	> 10 µM	CC(C)=CCC/C(C)=C/CC/C(C)=C/CC[C@]1(C)CCc2cc(OC(=O)NS(=O)(=O)c3ccccc3)cc(C)c2O1	–	–
12 µM	–	Cc1c(C)c2c(c(C)c1OC(=O)[C@@H](N)CCCCN)CC[C@@](C)(CCCC(C)CCCC(C)CCCC(C)C)O2 (some centres undefined)	–	–
5.6 µM	–	CC(C)=CCC/C(C)=C/CC/C(C)=C/CC[C@]1(C)CCc2cc(OC(=O)NC(=O)Oc3ccccc3)cc(C)c2O1	–	–
> 20 µM	> 10 µM	CC(C)=CCC/C(C)=C/CC/C(C)=C/CC[C@]1(C)CCc2cc(OC(=O)NCc3ccccc3)cc(C)c2O1	–	–
–	–	CC(C)=CCC/C(C)=C/CC/C(C)=C/CC[C@]1(C)CCc2cc(OC/C=C(\C)CC/C=C(\C)CCC=C(C)C)c(C)c(C)c2O1	inactive	–
4.5 µM	> 10 µM	CC(C)=CCC/C(C)=C/CC/C(C)=C/CC[C@]1(C)CCc2c(C)c(OC(=O)NS(=O)(=O)c3ccccc3)c(C)c(C)c2O1	–	–
–	–	COc1cc(COc2c(C)c(C)c3c(c2C)CC[C@@](C)(CC/C=C(\C)CC/C=C(\C)CCC=C(C)C)O3)cc(OC)c1	inactive	–
–	–	COc1cc(COc2cc3c(c(C)c2C)O[C@](C)(CC/C=C(\C)CC/C=C(\C)CCC=C(C)C)CC3)cc(OC)c1	inactive	–
> 20 µM	> 10 µM	CC(C)=CCC/C(C)=C/CC/C(C)=C/CC[C@]1(C)CCc2cc(OC(=O)NS(=O)(=O)c3ccc(Cl)cc3)cc(C)c2O1	–	–

SMILES	IC50 [2]	IC50 [3]	Activity [1]	also measured
CC(C)=CCC/C(C)=C/CC/C(C)=C/CC[C@]1(C)CCc2cc(O)c(C)c(C)c2O1 [GAMMA-TOCOTRIENOL]	11.4 µM	> 10 µM	–	inhibition (INH) [4]: 50%
